Data on 22 molecules can be found in ChEMBL document CHEMBL1143208, “Structure and property based design of factor Xa inhibitors: biaryl pyrrolidin-2-ones incorporating basic heterocyclic motifs” (Bioorg Med Chem Lett, 2008).

SMILES strings stand for the structures.

The nature of data set [1]: Distribution coefficient, log D of the compound. To be noted: chromatographic hydrophobicity index (CHI) at pH 7.4. The class given is physicochemical. The procedure, abridged: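 Measured hydrophobicity expressed as a chromatographic hydrophobicity index (CHI) logD at pH 7.4.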
Data set [2] in a line: Dissociation constant, pKa of the compound. The class given is physicochemical.
A short description of data set [3]: Oral bioavailability in Sprague-Dawley rat. It is filed as ADME, organism-based. The note with it: in vivo. The procedure, abridged: (§1)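 Male Sprague–Dawley rats dosed intravenously and orally, with pharmacokinetic parameters derived from both routes.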
The nature of data set [4]: Half life in Sprague-Dawley rat. It is filed as ADME, organism-based. The note with it: in vivo. The procedure, abridged:
as §1

Data set [5] is described as follows: Plasma clearance in Sprague-Dawley rat. It is filed as ADME, organism-based. The procedure, abridged: as §1
The nature of data set [6]: Volume of distribution at steady state in Sprague-Dawley rat. It is filed as ADME, organism-based. To be noted: in vivo, read-out: Vdss. The procedure, abridged:
as §1

The term logD denotes the decadic logarithm of the distribution of all forms, ionised or not, between an organic phase and buffer at a given pH. Read a low logD as lower lipophilicity. In data set [1], `CN(C)Cc1ccnn1-c1ccc(N2CCC(NS(=O)(=O)c3cc4ccc(Cl)cc4s3)C2=O)c(F)c1` (configuration not stated) yielded a logD of 3.35.

Molecule `CN(C)Cc1ccn(-c2ccc(N3CCC(NS(=O)(=O)c4cc5ccc(Cl)cc5s4)C3=O)c(F)c2)n1` (configuration not stated) came in with a logD in data set [1] of 2.4.

In turn, `CN(C)Cc1nccn1-c1ccc(N2CCC(NS(=O)(=O)c3ccc4c(Cl)c[nH]c4c3)C2=O)c(F)c1` (configuration not stated) showed a logD in data set [1] of 1.98.

Take `CN(C)Cc1nccn1-c1ccc(N2CCC(NS(=O)(=O)c3ccc4cc(Cl)ccc4c3)C2=O)c(F)c1` (configuration not stated): the logD in data set [1] came out at 2.55.

`CN(C)Cc1nccn1-c1ccc(N2CCC(NS(=O)(=O)c3cc4ccc(Cl)cc4s3)C2=O)c(F)c1` (configuration not stated) returned a logD in data set [1] of 2.58.

With `C/C(=C\S(=O)(=O)NC1CCN(c2ccc(-n3cnc(CN(C)C)c3)cc2F)C1=O)c1ccc(Cl)s1` (configuration not stated), the logD in data set [1] was determined as 1.64.

With `CN(C)Cc1nocc1-c1ccc(N2CCC(NS(=O)(=O)/C=C/c3ccc(Cl)s3)C2=O)c(F)c1` (configuration not stated), the logD in data set [1] was found to be 3.29.

Molecule `C/C(=C\S(=O)(=O)NC1CCN(c2ccc(-n3cncc3CN(C)C)cc2F)C1=O)c1ccc(Cl)s1` (configuration not stated) yielded a logD in data set [1] of 2.31.

In data set [1], `CCN(C)Cc1nccn1-c1ccc(N2CCC(NS(=O)(=O)/C=C/c3ccc(Cl)s3)C2=O)c(F)c1` (configuration not stated) yielded a logD of 2.48.

`CC(C)N(C)Cc1nccn1-c1ccc(N2CCC(NS(=O)(=O)/C=C/c3ccc(Cl)s3)C2=O)c(F)c1` (configuration not stated) showed a logD in data set [1] of 2.7.

Turning to `C/C(=C\S(=O)(=O)NC1CCN(c2ccc(-n3ccc(CN(C)C)n3)cc2F)C1=O)c1ccc(Cl)s1` (configuration not stated), in data set [1], the logD amounted to 2.2.

For the molecule `CN(C)Cc1cn(-c2ccc(N3CCC(NS(=O)(=O)c4cc5ccc(Cl)cc5s4)C3=O)c(F)c2)cn1` (configuration not stated), in data set [1], the logD came to 1.82.

As a reminder, the pKa is the negative logarithm of the acid dissociation constant. A lower pKa goes with a stronger acid or weaker base. Molecule `O=C1C(NS(=O)(=O)/C=C/c2ccc(Cl)s2)CCN1c1ccc(-n2ccnc2CN2CCCC2)cc1F` (configuration not stated) registered a pKa in data set [2] of 7.95. Moreover, the logD in data set [1] was determined as 2.21.

For orientation: bioavailability means the share of a dose that reaches the circulation, judged against a reference dose that is usually intravenous. The half-life is the time needed for the level to fall by half in the phase considered. A word on the clearance: it is a measure of how efficiently the substance is removed, as volume per time. Read a low clearance as inefficient removal. In the case of `CN(C)Cc1nccn1-c1ccc(N2CCC(NS(=O)(=O)/C=C/c3ccc(Cl)s3)C2=O)c(F)c1` (configuration not stated), in data set [3], the bioavailability is 52%. Further, the half-life in data set [4] was 60 min. In data set [5], this molecule registered a clearance of 0.78 L/h/kg. In data set [2], this molecule showed a pKa of 7.26. In addition, the Vd in data set [6] worked out at 0.6 L/kg. For the same molecule, the logD in data set [1] amounted to 2.54.

`CN(C)Cc1nccn1-c1ccc(N2CCC(NS(=O)(=O)c3ccc4[nH]cc(Cl)c4c3)C2=O)c(F)c1` (configuration not stated) had a logD in data set [1] of 1.76.

In data set [3], `C/C(=C\S(=O)(=O)NC1CCN(c2ccc(-n3ccnc3CN(C)C)cc2F)C1=O)c1ccc(Cl)s1` (configuration not stated) showed a bioavailability of 16%. Besides, the half-life in data set [4] is 48 min. In data set [5], the clearance is 1.08 L/h/kg. The Vd in data set [6] came out at 0.7 L/kg. The molecule further displayed a logD in data set [1] of 2.44.

The molecule `O=C1C(NS(=O)(=O)/C=C/c2ccc(Cl)s2)CCN1c1ccc(-n2ccnc2CN2CCOCC2)cc1F` (configuration not stated) registered a pKa in data set [2] of 5.75. Besides, in data set [1], the logD amounted to 2.28.

As for `CN(C)Cc1nccn1-c1ccc(N2CCC(NS(=O)(=O)CCc3ccc(Cl)s3)C2=O)c(F)c1` (configuration not stated), in data set [3], the bioavailability amounted to 10%. For the same molecule, in data set [4], the half-life was 48 min. Also, the clearance in data set [5] was 2.34 L/h/kg. For the same molecule, in data set [6], the Vd came out at 1.1 L/kg. The logD in data set [1] was found to be 2.32.

Consider `CNCc1nccn1-c1ccc(N2CCC(NS(=O)(=O)/C=C/c3ccc(Cl)s3)C2=O)c(F)c1` (configuration not stated), for which the pH-dependent lipophilicity (logD) in data set [1] turned out to be 1.7.

In turn, `CN(C)Cc1nccn1-c1ccc(N2CCC(NS(=O)(=O)c3cc4cc(Cl)ccc4s3)C2=O)c(F)c1` (configuration not stated) yielded a logD in data set [1] of 2.59.

Molecule `CN(C)Cc1nccn1-c1ccc(N2CCC(NS(=O)(=O)c3ncc(-c4ccc(Cl)s4)s3)C2=O)c(F)c1` (configuration not stated) displayed a logD in data set [1] of 2.75.

The molecule `O=C1C(NS(=O)(=O)/C=C/c2ccc(Cl)s2)CCN1c1ccc(-n2ccnc2CN2CCC(F)C2)cc1F` (configuration not stated) registered a logD in data set [1] of 2.58.
